Source: ChEMBL document CHEMBL1129944, “[[(Arylpiperazinyl)alkyl]thio]thieno[2,3-d]pyrimidinone derivatives as high-affinity, selective 5-HT1A receptor ligands” (J Med Chem, 1997)

What was measured:
D(2) dopamine receptor = D(2) dopamine receptor (Rattus norvegicus, UniProt P61169); experiment: In vitro inhibitory concentration against radioligand [3H]spiperone binding to Dopamine receptor D2 in rat striatal membrane; type: cell membranes, Striatum
Summary of the method: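 Rat striatum was used, with incubation buffer 50 mM Tris-HCl pH 7.1 plus pargyline 10 μM, NaCl 120 mM, KCl 5 mM, CaCl2 2 mM, MgCl2 1 mM and 0.1% ascorbic acid. [3H]spiperone 0.2 nM final, 15 min at 37 °C; (-)sulpiride 100 μM defined nonspecific binding. GF/B filtration, scintillation counting, IC50 from fitted curves.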

[1] = target: T1, Adrenergic receptor alpha-1 (Rattus norvegicus, UniProt P15823+P23944+P43140); experiment: In vitro inhibitory concentration against radioligand [3H]prazosin binding to alpha-1 adrenergic receptor in rat cortical membrane.; type: cell membranes
T1 sequence (P15823 whole entry): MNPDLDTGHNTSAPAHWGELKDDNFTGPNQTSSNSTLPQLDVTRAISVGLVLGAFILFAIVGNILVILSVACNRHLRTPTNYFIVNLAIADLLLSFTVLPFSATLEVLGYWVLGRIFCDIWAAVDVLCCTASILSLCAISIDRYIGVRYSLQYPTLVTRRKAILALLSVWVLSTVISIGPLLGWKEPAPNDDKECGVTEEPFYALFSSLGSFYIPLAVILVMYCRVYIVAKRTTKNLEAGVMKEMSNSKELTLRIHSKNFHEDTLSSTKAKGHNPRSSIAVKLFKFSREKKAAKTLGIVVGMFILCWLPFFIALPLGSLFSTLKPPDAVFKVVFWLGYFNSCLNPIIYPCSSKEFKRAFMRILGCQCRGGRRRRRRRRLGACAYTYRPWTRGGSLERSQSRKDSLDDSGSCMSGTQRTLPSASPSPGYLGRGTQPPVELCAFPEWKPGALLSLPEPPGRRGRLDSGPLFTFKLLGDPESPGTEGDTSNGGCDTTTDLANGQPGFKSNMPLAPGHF
T1 sequence (P23944 whole entry): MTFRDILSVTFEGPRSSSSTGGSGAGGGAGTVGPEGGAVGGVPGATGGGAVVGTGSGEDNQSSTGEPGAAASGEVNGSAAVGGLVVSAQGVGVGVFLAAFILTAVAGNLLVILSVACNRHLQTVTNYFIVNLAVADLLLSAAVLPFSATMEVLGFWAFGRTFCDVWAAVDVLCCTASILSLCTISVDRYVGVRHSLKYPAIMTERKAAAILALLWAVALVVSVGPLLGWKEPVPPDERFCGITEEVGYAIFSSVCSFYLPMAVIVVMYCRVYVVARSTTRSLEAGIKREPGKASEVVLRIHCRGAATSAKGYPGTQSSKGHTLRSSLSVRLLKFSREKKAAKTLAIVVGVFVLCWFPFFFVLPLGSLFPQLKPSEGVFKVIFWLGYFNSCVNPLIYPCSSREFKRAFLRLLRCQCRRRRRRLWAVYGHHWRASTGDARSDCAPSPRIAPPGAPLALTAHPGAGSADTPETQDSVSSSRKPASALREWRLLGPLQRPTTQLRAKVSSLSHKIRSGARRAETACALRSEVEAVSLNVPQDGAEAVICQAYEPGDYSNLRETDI
T1 sequence (P43140 whole entry): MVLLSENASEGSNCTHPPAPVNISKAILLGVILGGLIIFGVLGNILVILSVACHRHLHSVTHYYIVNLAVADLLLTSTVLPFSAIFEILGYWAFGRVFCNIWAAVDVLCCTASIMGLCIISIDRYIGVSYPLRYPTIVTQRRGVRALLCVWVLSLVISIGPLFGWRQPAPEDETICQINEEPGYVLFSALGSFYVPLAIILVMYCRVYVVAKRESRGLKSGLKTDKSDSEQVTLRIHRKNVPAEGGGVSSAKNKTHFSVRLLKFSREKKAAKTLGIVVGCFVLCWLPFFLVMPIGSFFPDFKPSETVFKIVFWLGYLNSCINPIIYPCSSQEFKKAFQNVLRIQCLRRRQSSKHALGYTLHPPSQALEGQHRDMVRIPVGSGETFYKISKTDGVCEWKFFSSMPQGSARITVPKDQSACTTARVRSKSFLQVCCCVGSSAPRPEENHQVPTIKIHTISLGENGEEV
Summary of the method: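 Male CRL:CD(SD)BR-COBS rats (~150 g) were decapitated. Cortex was homogenized in 50 mM Tris-HCl pH 7.4, spun at 50000g, given 10 min at 37 °C and washed. Incubation buffer had 0.1% ascorbic acid and 10 μM pargyline. GF/B filtration and scintillation counting; IC50 from dose-inhibition curves.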

[2] = target: 5-hydroxytryptamine receptor 2A (Rattus norvegicus, UniProt P14842); experiment: In vitro inhibitory concentration against radioligand [3H]ketanserin binding to 5-hydroxytryptamine 2A receptor in rat cortical membrane; type: cell membranes
Summary of the method: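 Cortex from male rats (~150 g) was washed in Tris-HCl pH 7.4 and incubated in 50 mM Tris-HCl pH 7.7. [3H]ketanserin 0.7 nM final, 15 min at 37 °C; nonspecific binding with methysergide. Filtration and scintillation counting; concentration inhibiting binding by 50% derived from dose-inhibition curves.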

[3] = target: T2, 5-hydroxytryptamine receptor 1A (Rattus norvegicus, UniProt P19327); experiment: In vitro inhibitory concentration against radioligand [3H]8-OH-DPAT binding to 5-hydroxytryptamine 1A receptor in rat hippocampal membrane.; type: cell membranes, Hippocampus
T2 sequence (P19327 whole entry): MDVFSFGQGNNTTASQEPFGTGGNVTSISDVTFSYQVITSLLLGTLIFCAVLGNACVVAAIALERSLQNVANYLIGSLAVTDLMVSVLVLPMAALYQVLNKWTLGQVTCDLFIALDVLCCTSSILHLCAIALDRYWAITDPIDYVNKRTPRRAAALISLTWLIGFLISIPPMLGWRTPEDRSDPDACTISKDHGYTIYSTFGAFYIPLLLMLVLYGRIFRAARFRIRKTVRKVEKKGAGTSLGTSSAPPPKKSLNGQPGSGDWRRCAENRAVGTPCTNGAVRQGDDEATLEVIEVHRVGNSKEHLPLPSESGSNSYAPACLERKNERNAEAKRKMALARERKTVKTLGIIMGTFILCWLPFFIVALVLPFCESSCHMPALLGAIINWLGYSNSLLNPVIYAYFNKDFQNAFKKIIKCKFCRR
Summary of the method: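 Rat hippocampal membranes (male SD rats, ~150 g) were washed in 50 mM Tris-HCl pH 7.4, including 10 min at 37 °C. Incubation buffer contained 4 mM CaCl2 and 10 μM pargyline. Filtered onto GF/B and counted; 50% inhibitory concentration from fitted curves.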

Sequence of 5-hydroxytryptamine receptor 2A (P14842 whole entry): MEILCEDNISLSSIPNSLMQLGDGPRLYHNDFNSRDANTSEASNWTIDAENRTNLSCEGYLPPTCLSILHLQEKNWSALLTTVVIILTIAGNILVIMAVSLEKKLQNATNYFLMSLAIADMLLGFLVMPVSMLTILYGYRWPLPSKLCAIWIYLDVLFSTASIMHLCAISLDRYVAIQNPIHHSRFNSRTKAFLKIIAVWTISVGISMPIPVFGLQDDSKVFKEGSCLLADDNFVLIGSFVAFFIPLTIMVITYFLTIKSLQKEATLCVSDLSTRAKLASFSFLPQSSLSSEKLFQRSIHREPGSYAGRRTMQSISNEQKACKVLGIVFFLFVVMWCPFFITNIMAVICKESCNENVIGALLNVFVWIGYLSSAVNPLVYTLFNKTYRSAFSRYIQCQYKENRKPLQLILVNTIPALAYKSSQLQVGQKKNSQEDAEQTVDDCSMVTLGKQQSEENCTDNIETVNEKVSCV

| IC50 (D(2) dopamine receptor) | IC50 [1] | IC50 [2] | IC50 [3] | SMILES |
| --- | --- | --- | --- | --- |
| 0.06 µM | 0.0073 µM | 0.3 µM | 0.0003 µM | COc1ccccc1N1CCN(CCCSc2nc3sc(C)c(C)c3c(=O)n2N)CC1 |
| 0.1 µM | 0.036 µM | 0.3 µM | 0.0008 µM | COc1ccccc1C1CCN(CCCSc2nc3sc(C)c(C)c3c(=O)n2N)CC1 |
| 2 µM | 0.506 µM | 1 µM | 0.0068 µM | Cc1sc2nc(SCCCN3CCN(c4ncccn4)CC3)n(N)c(=O)c2c1C |
